Experimental data from ChEMBL document CHEMBL1275302, “Synthesis and in vitro antiproliferative activity of 5-alkyl-12(H)-quino[3,4-b] [1,4]benzothiazinium salts” (Eur J Med Chem, 2010).
Converted amounts (≈) assume the structure as drawn. The source made the active and inactive calls. The calls are words filed in the database; no cut-off is given here.

Key:
Assay type in all cases: functional, cell-based
HCT-116 [1] = assay: Antiproliferative activity against human HCT116 cells after 24 hrs by MTS assay; conditions: HCT-116, 24 h
Procedure, shortened: (§1)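 Cells kept at 37 °C, 5% CO2; seeded 1 × 10⁴ cells/well in D-MEM with 12% FCS, streptomycin and penicillin. After 24 h (about 80% confluent), aqueous stocks (DMSO added if needed) diluted in medium and added at various concentrations, 12 or 24 h incubation. Cells washed in PBS, resuspended in Phenol Red-free DMEM with MTS; formazan absorbance read. Survival as % of control; mean ± SD of three experiments; IC50 determined.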

[2] = test system: Lewis lung carcinoma cell line; assay: Antiproliferative activity against mouse LLC cells after 24 hrs by MTS assay; procedure, shortened: as §1
HCT-116 [3] = assay: Antiproliferative activity against human HCT116 cells at 0.1 to 100 ug/ml after 24 hrs by MTS assay; procedure, shortened: as §1
[4] = test system: Lewis lung carcinoma cell line; assay: Antiproliferative activity against mouse LLC cells at 0.1 to 100 ug/ml after 24 hrs by MTS assay; procedure, shortened: as §1

SMILES	IC50 (HCT-116 [1]) [µg/mL]	IC50 [2] [µg/mL]	Activity (HCT-116 [3])	Activity [4]
C[n+]1cc2c(c3ccccc31)Nc1cc(O)ccc1S2.[Cl-]	7.6	5.7	–	–
C[n+]1cc2c(c3ccccc31)Nc1ccc(N)cc1S2.[Cl-]	5.1	8.9	–	–
C[n+]1cc2c(c3ccccc31)Nc1c(O)cccc1S2	–	–	inactive	inactive
C[n+]1cc2c(c3ccccc31)Nc1ccc(F)cc1S2.[Cl-]	6.7	6.4	–	–
Cc1ccc2c(c1)Sc1c[n+](C)c3ccccc3c1N2.[Cl-]	4.4	8.8	–	–
C[n+]1cc2c(c3ccccc31)Nc1ccc(O)cc1S2.[Cl-]	6.7	7.2	–	–
C[n+]1cc2c(c3ccccc31)Nc1c(N)cccc1S2	–	–	inactive	inactive
COc1cccc2c1C(=O)c1c(O)c3c(c(O)c1C2=O)C[C@@](O)(C(=O)CO)C[C@@H]3O[C@H]1C[C@H](N)[C@H](O)[C@H](C)O1 [DOXORUBICIN]	3.3 (≈ 6.07 µM)	3.7 (≈ 6.81 µM)	–	–
Cc1cccc2c1Nc1c(c[n+](C)c3ccccc13)S2	–	–	inactive	inactive
CCCC[n+]1cc2c(c3ccccc31)Nc1ccccc1S2.[Br-]	14.4	14	–	–
CCCCCCCCCC[n+]1cc2c(c3ccccc31)Nc1ccccc1S2.[Br-]	19.6	17.1	–	–

The next lines start with results.

IC50 (HCT-116 [1]) [µg/mL]	IC50 [2] [µg/mL]	SMILES	Activity (HCT-116 [3])	Activity [4]
7.8	2.3	C[n+]1cc2c(c3ccccc31)Nc1ccccc1S2.[Cl-]	–	–
17.2	13.2	C[n+]1cc2c(c3ccccc31)Nc1cccnc1S2.[Cl-]	–	–
7.4	5.4	C[n+]1cc2c(c3ccccc31)Nc1ccc(Cl)cc1S2.[Cl-]	–	–
6.9	6.5	C[n+]1cc2c(c3ccccc31)Nc1ccc(Br)cc1S2.[Cl-]	–	–
2.2	4.7	C[n+]1cc2c(c3ccccc31)Nc1cc(N)ccc1S2.[Cl-]	–	–
